Data: ChEMBL document CHEMBL1129264, “Mercaptoacyl dipeptides as orally active dual inhibitors of angiotensin-converting enzyme and neutral endopeptidase” (1996)
Values belong to the compound of their own block, whether it stands above or below them.

Columns and labels:
Type in all cases: organism-based
[1] = biological target: T1, Angiotensin-converting enzyme (Rattus norvegicus) (UniProt P47820); test: Compound was tested for plasma inhibition of Angiotensin I converting enzyme activity in the conscious rat. Expressed as Inhibition of AI pressor response at 1 hr at a dose of 12.4 mg/kg po; set-up: dose 12.4 mg/kg
T1 sequence (whole entry): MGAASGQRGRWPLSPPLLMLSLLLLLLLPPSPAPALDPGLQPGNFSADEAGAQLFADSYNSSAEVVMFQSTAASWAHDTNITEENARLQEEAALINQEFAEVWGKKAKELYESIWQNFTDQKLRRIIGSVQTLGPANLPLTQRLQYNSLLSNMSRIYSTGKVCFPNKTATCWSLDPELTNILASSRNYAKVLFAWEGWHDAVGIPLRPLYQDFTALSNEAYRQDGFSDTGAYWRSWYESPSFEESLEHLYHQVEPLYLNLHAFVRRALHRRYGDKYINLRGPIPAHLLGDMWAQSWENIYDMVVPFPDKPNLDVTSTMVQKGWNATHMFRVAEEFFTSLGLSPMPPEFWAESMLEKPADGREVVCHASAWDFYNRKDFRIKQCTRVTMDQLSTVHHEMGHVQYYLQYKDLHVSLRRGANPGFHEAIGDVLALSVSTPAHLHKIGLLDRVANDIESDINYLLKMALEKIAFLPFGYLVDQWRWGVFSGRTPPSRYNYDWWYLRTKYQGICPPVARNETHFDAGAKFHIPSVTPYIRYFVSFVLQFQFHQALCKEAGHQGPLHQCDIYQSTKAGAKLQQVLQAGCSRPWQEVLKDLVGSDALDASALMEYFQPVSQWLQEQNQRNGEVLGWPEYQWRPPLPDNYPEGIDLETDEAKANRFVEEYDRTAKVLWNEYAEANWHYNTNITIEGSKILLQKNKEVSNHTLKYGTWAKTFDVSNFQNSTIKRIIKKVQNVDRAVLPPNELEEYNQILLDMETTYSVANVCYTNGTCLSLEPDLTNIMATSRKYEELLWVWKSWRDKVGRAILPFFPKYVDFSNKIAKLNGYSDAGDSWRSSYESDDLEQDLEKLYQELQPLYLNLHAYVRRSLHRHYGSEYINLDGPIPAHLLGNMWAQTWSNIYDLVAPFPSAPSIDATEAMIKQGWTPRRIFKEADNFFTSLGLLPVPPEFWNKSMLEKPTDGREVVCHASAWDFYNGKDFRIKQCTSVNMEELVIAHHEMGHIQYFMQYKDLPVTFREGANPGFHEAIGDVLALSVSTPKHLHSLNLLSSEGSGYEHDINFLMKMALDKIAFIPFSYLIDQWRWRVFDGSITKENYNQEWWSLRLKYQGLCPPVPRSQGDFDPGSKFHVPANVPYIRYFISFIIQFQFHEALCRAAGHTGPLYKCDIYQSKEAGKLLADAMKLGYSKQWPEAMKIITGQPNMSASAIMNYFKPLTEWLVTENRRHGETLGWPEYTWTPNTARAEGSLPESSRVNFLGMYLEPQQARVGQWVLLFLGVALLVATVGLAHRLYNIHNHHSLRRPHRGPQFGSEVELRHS
Outline: (§1)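 Male conscious normotensive Sprague-Dawley rats (275-390 g), given femoral arterial and venous catheters under methohexital sodium (75 mg/kg ip) anesthesia. Next day, pressor responses to three angiotensin-I challenges (300 ng/kg iv) recorded by direct arterial pressure. Compound then dosed orally, and AI challenge repeated at set times. Each post-dose response compared with the mean of the three baseline responses, giving % inhibition.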

[2] = biological target: T1, Angiotensin-converting enzyme (Rattus norvegicus); test: Compound was tested for plasma inhibition of Angiotensin I converting enzyme activity in the conscious rat. Expressed as Inhibition of AI pressor response at 4 hr at a dose of 12.4 mg/kg po; set-up: dose 12.4 mg/kg; outline: as §1
[3] = biological target: T1, Angiotensin-converting enzyme (Rattus norvegicus); test: Compound was tested for plasma inhibition of Angiotensin I converting enzyme activity in the conscious rat. Expressed as Inhibition of AI pressor response at 2 hr at a dose of 12.4 mg/kg po; set-up: dose 12.4 mg/kg; outline: as §1
[4] = biological target: T1, Angiotensin-converting enzyme (Rattus norvegicus); test: Compound was tested for plasma inhibition of Angiotensin I converting enzyme activity in the conscious rat. Expressed as Inhibition of AI pressor response at 6 hr at a dose of 12.4 mg/kg po; set-up: dose 12.4 mg/kg
Outline: (§2)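 Male conscious normotensive Sprague-Dawley rats (275-390 g), prepared under methohexital sodium (75 mg/kg ip) with femoral arterial and venous catheters. The next day, pressor responses to three angiotensin-I challenges (300 ng/kg iv) were recorded. Compound was then given orally and angiotensin-I challenges were repeated at set times. Percent inhibition is relative to the mean of the three baseline responses.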

[5] = biological target: T1, Angiotensin-converting enzyme (Rattus norvegicus); test: Compound was tested for plasma inhibition of Angiotensin I converting enzyme activity in the conscious rat. Expressed as Inhibition of AI pressor response at 1 hr at a dose of 12.8 mg/kg po; set-up: dose 12.8 mg/kg; outline: as §1
[6] = biological target: T1, Angiotensin-converting enzyme (Rattus norvegicus); test: Compound was tested for plasma inhibition of Angiotensin I converting enzyme activity in the conscious rat. Expressed as Inhibition of AI pressor response at 2 hr at a dose of 12.8 mg/kg po; set-up: dose 12.8 mg/kg; outline: as §1
[7] = biological target: T1, Angiotensin-converting enzyme (Rattus norvegicus); test: Compound was tested for plasma inhibition of Angiotensin I converting enzyme activity in the conscious rat. Expressed as Inhibition of AI pressor response at 6 hr at a dose of 12.8 mg/kg po; set-up: dose 12.8 mg/kg; outline: as §2
[8] = biological target: T1, Angiotensin-converting enzyme (Rattus norvegicus); test: Compound was tested for plasma inhibition of Angiotensin I converting enzyme activity in the conscious rat. Expressed as Inhibition of AI pressor response at 4 hr at a dose of 12.8 mg/kg po; set-up: dose 12.8 mg/kg; outline: as §1
[9] = biological target: T1, Angiotensin-converting enzyme (Rattus norvegicus); test: Compound was tested for plasma inhibition of Angiotensin I converting enzyme activity in the conscious rat. Expressed as Inhibition of AI pressor response at 2 hr at a dose of 13.1 mg/kg po; set-up: dose 13.1 mg/kg; outline: as §1
[10] = biological target: T1, Angiotensin-converting enzyme (Rattus norvegicus); test: Compound was tested for plasma inhibition of Angiotensin I converting enzyme activity in the conscious rat. Expressed as Inhibition of AI pressor response at 1 hr at a dose of 13.1 mg/kg po; set-up: dose 13.1 mg/kg; outline: as §1
[11] = biological target: T1, Angiotensin-converting enzyme (Rattus norvegicus); test: Compound was tested for plasma inhibition of Angiotensin I converting enzyme activity in the conscious rat. Expressed as Inhibition of AI pressor response at 4 hr at a dose of 13.1 mg/kg po; set-up: dose 13.1 mg/kg; outline: as §2
[12] = biological target: T1, Angiotensin-converting enzyme (Rattus norvegicus); test: Compound was tested for plasma inhibition of Angiotensin I converting enzyme activity in the conscious rat. Expressed as Inhibition of AI pressor response at 6 hr at a dose of 13.1 mg/kg po; set-up: dose 13.1 mg/kg; outline: as §2
[13] = biological target: T1, Angiotensin-converting enzyme (Rattus norvegicus); test: Compound was tested for plasma inhibition of Angiotensin I converting enzyme activity in the conscious rat. Expressed as Inhibition of AI pressor response at 4 hr at a dose of 10 mg/kg po; set-up: dose 10 mg/kg; outline: as §1
[14] = biological target: T1, Angiotensin-converting enzyme (Rattus norvegicus); test: Compound was tested for plasma inhibition of Angiotensin I converting enzyme activity in the conscious rat. Expressed as Inhibition of AI pressor response at 1 hr at a dose of 10 mg/kg po; set-up: dose 10 mg/kg; outline: as §1
[15] = biological target: T1, Angiotensin-converting enzyme (Rattus norvegicus); test: Compound was tested for plasma inhibition of Angiotensin I converting enzyme activity in the conscious rat. Expressed as Inhibition of AI pressor response at 6 hr at a dose of 10 mg/kg po; set-up: dose 10 mg/kg; outline: as §2
[16] = biological target: T1, Angiotensin-converting enzyme (Rattus norvegicus); test: Compound was tested for plasma inhibition of Angiotensin I converting enzyme activity in the conscious rat. Expressed as Inhibition of AI pressor response at 2 hr at a dose of 10 mg/kg po; set-up: dose 10 mg/kg; outline: as §1
[17] = biological target: T1, Angiotensin-converting enzyme (Rattus norvegicus); test: Compound was tested for plasma inhibition of Angiotensin I converting enzyme activity in the conscious rat. Expressed as Inhibition of AI pressor response at 6 hr at a dose of 12.7 mg/kg po; set-up: dose 12.7 mg/kg; outline: as §2
[18] = biological target: T1, Angiotensin-converting enzyme (Rattus norvegicus); test: Compound was tested for plasma inhibition of Angiotensin I converting enzyme activity in the conscious rat. Expressed as Inhibition of AI pressor response at 2 hr at a dose of 12.7 mg/kg po; set-up: dose 12.7 mg/kg; outline: as §1
[19] = biological target: T1, Angiotensin-converting enzyme (Rattus norvegicus); test: Compound was tested for plasma inhibition of Angiotensin I converting enzyme activity in the conscious rat. Expressed as Inhibition of AI pressor response at 4 hr at a dose of 12.7 mg/kg po; set-up: dose 12.7 mg/kg; outline: as §1
[20] = biological target: T1, Angiotensin-converting enzyme (Rattus norvegicus); test: Compound was tested for plasma inhibition of Angiotensin I converting enzyme activity in the conscious rat. Expressed as Inhibition of AI pressor response at 1 hr at a dose of 12.7 mg/kg po; set-up: dose 12.7 mg/kg; outline: as §1
[21] = biological target: T1, Angiotensin-converting enzyme (Rattus norvegicus); test: Compound was tested for plasma inhibition of Angiotensin I converting enzyme activity in the conscious rat. Expressed as Inhibition of AI pressor response at 4 hr at a dose of 14.3 mg/kg po; set-up: dose 14.3 mg/kg; outline: as §2
[22] = biological target: T1, Angiotensin-converting enzyme (Rattus norvegicus); test: Compound was tested for plasma inhibition of Angiotensin I converting enzyme activity in the conscious rat. Expressed as Inhibition of AI pressor response at 1 hr at a dose of 14.3 mg/kg po; set-up: dose 14.3 mg/kg; outline: as §1
[23] = biological target: T1, Angiotensin-converting enzyme (Rattus norvegicus); test: Compound was tested for plasma inhibition of Angiotensin I converting enzyme activity in the conscious rat. Expressed as Inhibition of AI pressor response at 2 hr at a dose of 14.3 mg/kg po; set-up: dose 14.3 mg/kg; outline: as §1
[24] = biological target: T1, Angiotensin-converting enzyme (Rattus norvegicus); test: Compound was tested for plasma inhibition of Angiotensin I converting enzyme activity in the conscious rat. Expressed as Inhibition of AI pressor response at 6 hr at a dose of 14.3 mg/kg po; set-up: dose 14.3 mg/kg; outline: as §2

- inhibition [1]: 76%
- inhibition [2]: 69%
- inhibition [3]: 77%
- inhibition [4]: 20%
SMILES: CC(=O)S[C@@H](C(=O)NC1(C(=O)N[C@@H](Cc2ccc(O)cc2)C(=O)OCC(C)C)CCCC1)C(C)C

- inhibition [5]: 70%
- inhibition [6]: 63%
- inhibition [7]: 18%
- inhibition [8]: 35%
SMILES: CCOC(=O)[C@H](Cc1ccc(O)cc1)NC(=O)C1(NC(=O)[C@H](SC(=O)CN(C)C)C(C)C)CCCC1

- inhibition [9]: 74%
- inhibition [10]: 72%
- inhibition [11]: 54%
- inhibition [12]: 28%
SMILES: CC(=O)S[C@@H](C(=O)NC1(C(=O)N[C@@H](Cc2ccc(O)cc2)C(=O)OCc2ccccc2)CCCC1)C(C)C

- inhibition [13]: 39%
- inhibition [14]: 100%
- inhibition [15]: 16%
- inhibition [16]: 77%
SMILES: CCOC(=O)[C@H](CCc1ccccc1)N[C@H]1CCc2ccccc2N(CC(=O)O)C1=O

- inhibition [9]: 85%
- inhibition [10]: 82%
- inhibition [11]: 76%
- inhibition [12]: 69%
SMILES: CCCCOC(=O)[C@H](Cc1ccc(O)cc1)NC(=O)C1(NC(=O)[C@H](SC(=O)CCC)C(C)C)CCCC1

- inhibition [17]: 29%
- inhibition [18]: 51%
- inhibition [19]: 33%
- inhibition [20]: 58%
SMILES: CC(=O)S[C@@H](C(=O)NC1(C(=O)N[C@@H](Cc2ccc(O)cc2)C(=O)OC2CCCC2)CCCC1)C(C)C

- inhibition [21]: 36%
- inhibition [22]: 45%
- inhibition [23]: 30%
- inhibition [24]: 10%
SMILES: CCOC(=O)[C@H](Cc1ccc(OC(=O)c2ccccc2)cc1)NC(=O)C1(NC(=O)[C@H](SC(C)=O)C(C)C)CCCC1

- inhibition [9]: 16%
- inhibition [10]: 27%
- inhibition [11]: 25%
SMILES: CCCCOC(=O)[C@H](Cc1ccc(O)cc1)NC(=O)C1(NC(=O)[C@H](SC(=O)C(C)C)C(C)C)CCCC1

- inhibition [9]: 75%
- inhibition [10]: 76%
- inhibition [11]: 58%
- inhibition [12]: 54%
SMILES: CCCCOC(=O)[C@H](Cc1ccc(O)cc1)NC(=O)C1(NC(=O)[C@H](SC(=O)COC)C(C)C)CCCC1
